Experimental data collected from several papers.
Lines come from different studies, so protocols differ.
Target: G protein-coupled receptor kinase 3 (GRK3, Homo sapiens, UniProt P35626)
Sequence (P35626 1-688, as in one of the studies): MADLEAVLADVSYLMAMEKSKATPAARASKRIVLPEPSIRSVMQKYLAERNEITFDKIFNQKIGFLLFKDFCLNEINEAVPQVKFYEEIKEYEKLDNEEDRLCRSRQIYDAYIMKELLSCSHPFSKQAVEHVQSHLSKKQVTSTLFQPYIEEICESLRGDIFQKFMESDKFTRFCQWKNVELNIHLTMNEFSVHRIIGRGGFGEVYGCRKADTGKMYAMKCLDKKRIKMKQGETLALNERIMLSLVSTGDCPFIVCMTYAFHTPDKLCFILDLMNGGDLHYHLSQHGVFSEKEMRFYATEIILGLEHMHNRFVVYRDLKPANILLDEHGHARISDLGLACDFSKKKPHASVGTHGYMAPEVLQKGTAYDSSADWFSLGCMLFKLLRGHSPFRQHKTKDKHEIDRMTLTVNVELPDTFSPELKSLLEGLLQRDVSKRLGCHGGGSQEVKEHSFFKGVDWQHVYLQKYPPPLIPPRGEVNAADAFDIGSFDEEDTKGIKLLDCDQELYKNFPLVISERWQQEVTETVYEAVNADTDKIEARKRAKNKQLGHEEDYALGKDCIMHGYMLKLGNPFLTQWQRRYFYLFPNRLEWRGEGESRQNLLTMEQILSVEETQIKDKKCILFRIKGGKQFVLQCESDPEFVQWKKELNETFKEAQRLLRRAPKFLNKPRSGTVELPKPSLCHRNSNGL

The remaining binding of `COc1ccc2c(c1)O[C@@H](c1ccc(OC)c(OC)c1)C[C@H]2NC(=O)C1(c2ccc3c(c2)OC(F)(F)O3)CC1` is reported as 75% (cell-free assay, competition with immobilised ligand; 1 µM).
For `Nc1ncnc2occ(-c3ccc(NC(=O)Nc4cc(C(F)(F)F)ccc4F)cc3)c12`, the remaining signal was 69% (cell-free assay, inhibitor; 20 µM).
`Cn1c2c(c3ccc(Cl)c(Cl)c31)C(C#N)C1(CCCCC1)NC2=O` (racemic) has a ΔTm of 0.4 °C (thermal stability, DSF; 10 µM).
`CC(C)(C)c1nc(-c2cccc(NS(=O)(=O)c3c(F)cccc3F)c2F)c(-c2ccnc(N)n2)s1` gave a remaining activity of 86% (enzyme activity, inhibitor, radiometric; 1 µM).
With `Cn1c2c(Cl)c(Cl)ccc2c2cc[nH]c(=O)c21` the ΔTm was -0.3 °C (thermal stability, DSF; 10 µM).
For `CN1CC(Oc2cnc(C#N)cc2-c2ccn3nc(NC(=O)C4CC4)cc3c2)C1`, the inhibition was 0% (enzyme activity, inhibitor; 1 µM).
`Cc1ccc(C(=O)NCc2ccsc2)cc1C#Cc1cn(C(C)C)c2ncnc(N)c12` gave an activity vs control of 105% (enzyme activity, inhibitor; 1 µM).
`Cc1sc(C(=O)NC2COC2)cc1-n1cc(NC(=O)Nc2c(F)cccc2Cl)cn1` has a remaining activity of 107% (enzyme activity, inhibitor; 10 µM).
For `COCCOc1nc(-c2ccc(Cl)nc2)nc2c1CN(C(=O)c1ncn3ccccc13)CC2`, the remaining binding was 100% (cell-free assay, competition with immobilised ligand; 0.1 µM).
`O=C1Nc2ccc(Cl)cc2C1=Cc1cc(Cl)c(O)c(Cl)c1` has a remaining signal of 102% (cell-free assay; 0.5 µM).
For `CNC(=O)c1ccc(Nc2ncc(C(F)(F)F)c(NCc3nccnc3N(C)S(C)(=O)=O)n2)cc1`, the remaining binding was 80% (cell-free assay, competition with immobilised ligand; 0.1 µM).
With `CCOc1cc(-c2nncn2C)ccc1Nc1ncc2cc(C)nc(NCC(C)(C)C)c2n1` the inhibition was less than 15% (enzyme activity, inhibitor, FRET; 1 µM).
`Cn1c2c(c3ccc(Cl)c(Cl)c31)C(C#N)C1(CCCC1)NC2=O` (stereo not drawn) has a ΔTm of -0.1 °C (thermal stability, DSF; 10 µM).
With `COc1ccc2cc(OCC3(C(=O)O)CN(C(=O)c4ccc(F)cc4)C3)ccc2c1` the remaining binding was 67% (cell-free assay, competition with immobilised ligand; 1 µM).
The inhibition of `COc1cc2ncnc(Nc3ccc(Oc4ccccc4)cc3C)c2cc1OC` is reported as 1% (enzyme activity, inhibitor; 1 µM).
`Cn1c2c(c3ccc(Cl)c(Cl)c31)C(C#N)C1(CCNCC1)NC2=O` (racemic) gave a ΔTm of 1.1 °C (thermal stability, DSF; 10 µM).
With `CS(=O)(=O)N1CCCC(NC(=O)[C@H](CCC2CCCCC2)NC(=O)c2ccc(CNC(=O)c3cnc4ccccn34)cc2)C1` (stereo partly drawn) the remaining binding was 100% (cell-free assay, competition with immobilised ligand; 0.1 µM).
With `CCC1(CC)NC(=O)c2c(c3ccc(Cl)c(Cl)c3n2C)C1C#N` (stereo not drawn) the ΔTm was 0.1 °C (thermal stability, DSF; 10 µM).
With `O=C1NC(=O)c2cc(Nc3ccc(F)cc3)c(Nc3ccc(F)cc3)cc21` the remaining signal was 104% (cell-free assay; 0.5 µM).
With `Cn1c2c(Cl)c(Cl)ccc2c2cc(N)[nH]c(=O)c21` the ΔTm was 0 °C (thermal stability, DSF; 10 µM).
`CN(c1ccnc(CNc2nc(Nc3ccc4c(c3)CC(=O)N4)ncc2C(F)(F)F)n1)S(C)(=O)=O` has a remaining binding of 91% (cell-free assay, competition with immobilised ligand; 1 µM).
